Tests used:
SK-OV-3 [1] = assay: Antiproliferative activity against human SK-OV-3 cells assessed as cell growth inhibition at 20 uM incubated for 48 hrs by MTT assay relative to control; type: functional
Bel-7402 [2] = assay: Antiproliferative activity against human Bel-7402 cells assessed as cell growth inhibition at 20 uM incubated for 48 hrs by MTT assay relative to control; type: functional
HepG2 [3] = assay: Antiproliferative activity against human HepG2 cells assessed as cell growth inhibition at 20 uM incubated for 48 hrs by MTT assay relative to control; type: functional
Caco-2 [4] = assay: Antiproliferative activity against human Caco-2 cells assessed as cell growth inhibition at 20 uM incubated for 48 hrs by MTT assay relative to control; type: functional
[5] = Cytotoxicity against human HL7702 cells assessed as cell growth inhibition at 20 uM incubated for 48 hrs by MTT assay relative to control; type: cell-based; conditions: HL7702 (L02) cells
[6] = molecular target: T1, Poly [ADP-ribose] polymerase 1 (Homo sapiens, UniProt P09874); conditions: dose 100.0 nM, time 30.0 min
T1 sequence (P09874 whole entry): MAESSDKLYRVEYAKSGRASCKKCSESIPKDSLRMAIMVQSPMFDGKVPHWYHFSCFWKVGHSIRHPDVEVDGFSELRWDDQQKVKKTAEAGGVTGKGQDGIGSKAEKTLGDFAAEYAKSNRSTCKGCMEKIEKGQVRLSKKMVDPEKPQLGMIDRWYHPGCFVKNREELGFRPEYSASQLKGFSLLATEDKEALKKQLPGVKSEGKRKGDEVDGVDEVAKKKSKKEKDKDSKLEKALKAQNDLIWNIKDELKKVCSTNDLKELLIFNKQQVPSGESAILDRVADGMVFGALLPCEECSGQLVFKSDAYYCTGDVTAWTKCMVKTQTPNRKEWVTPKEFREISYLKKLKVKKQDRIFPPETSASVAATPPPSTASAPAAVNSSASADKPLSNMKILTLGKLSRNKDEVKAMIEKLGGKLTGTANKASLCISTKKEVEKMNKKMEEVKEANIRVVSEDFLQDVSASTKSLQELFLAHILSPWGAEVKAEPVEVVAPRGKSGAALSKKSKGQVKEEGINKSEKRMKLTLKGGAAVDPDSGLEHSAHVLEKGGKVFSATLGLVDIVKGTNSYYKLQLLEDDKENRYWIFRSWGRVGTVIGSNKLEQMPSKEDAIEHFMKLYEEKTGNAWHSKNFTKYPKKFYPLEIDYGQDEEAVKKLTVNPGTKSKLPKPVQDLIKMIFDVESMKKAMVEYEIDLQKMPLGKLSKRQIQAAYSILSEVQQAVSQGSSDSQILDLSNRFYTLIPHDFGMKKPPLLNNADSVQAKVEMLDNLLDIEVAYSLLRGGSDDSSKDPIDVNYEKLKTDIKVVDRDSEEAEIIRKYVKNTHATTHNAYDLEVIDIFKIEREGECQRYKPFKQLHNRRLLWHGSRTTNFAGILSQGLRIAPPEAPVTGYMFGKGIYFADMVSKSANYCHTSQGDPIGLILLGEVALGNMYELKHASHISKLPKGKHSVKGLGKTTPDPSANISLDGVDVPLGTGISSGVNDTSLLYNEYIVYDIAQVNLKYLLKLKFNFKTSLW

[7] = molecular target: T1, Poly [ADP-ribose] polymerase 1; assay: Inhibition of human recombinant GST-tagged PARP-1 expressed in Escherichia coli assessed as reduction in NAD+-dependent ADP ribosylation incubated for 30 mins in presence and NAD by resazurin dye based fluorescence analysis
[8] = molecular target: Poly [ADP-ribose] polymerase 2 (Homo sapiens, UniProt Q9UGN5); assay: Inhibition of human recombinant N-terminal GST-tagged PARP-2 expressed in Baculovirus infected Sf9 cells assessed as reduction in NAD+-dependent ADP ribosylation using histone mixture (H2A and H2B) as substrate in presence of activated DNA incubated for 30 mins by chemiluminescence assay
Chain of Poly [ADP-ribose] polymerase 2 (Q9UGN5 whole entry): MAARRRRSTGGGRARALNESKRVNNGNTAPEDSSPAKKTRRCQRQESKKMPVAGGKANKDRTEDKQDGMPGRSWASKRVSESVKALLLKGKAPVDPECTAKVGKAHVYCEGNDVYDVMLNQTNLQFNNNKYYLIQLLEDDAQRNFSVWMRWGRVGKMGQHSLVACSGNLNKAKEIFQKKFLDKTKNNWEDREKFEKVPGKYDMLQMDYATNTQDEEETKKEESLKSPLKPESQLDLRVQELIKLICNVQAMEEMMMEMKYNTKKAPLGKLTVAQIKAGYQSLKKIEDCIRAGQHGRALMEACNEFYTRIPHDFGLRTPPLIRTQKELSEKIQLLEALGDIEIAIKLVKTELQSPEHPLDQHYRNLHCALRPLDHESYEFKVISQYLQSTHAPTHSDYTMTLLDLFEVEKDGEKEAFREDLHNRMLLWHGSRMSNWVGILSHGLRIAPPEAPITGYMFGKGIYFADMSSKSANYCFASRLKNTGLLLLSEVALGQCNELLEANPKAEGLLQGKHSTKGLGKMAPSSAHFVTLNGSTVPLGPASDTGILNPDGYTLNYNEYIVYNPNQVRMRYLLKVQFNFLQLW

[9] = Selectivity index, ratio of IC50 for inhibition of human recombinant N-terminal GST-tagged PARP-2 to IC50 for inhibition of human recombinant GST-tagged PARP-1
SK-OV-3 [10] = assay: Antiproliferative activity against human SK-OV-3 cells assessed as cell growth inhibition incubated for 48 hrs by MTT assay; type: functional, cell-based; conditions: SK-OV-3, 48 h
Procedure, shortened: (§1)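 Cells seeded in 96-well plates and exposed to compounds for 48 h; viability read by MTT. Each experiment repeated three times. SK-OV-3 grown in McCOY's 5A, Bel-7402 and HL-7702 in RPMI-1640, HepG2 in DMEM, Caco-2 in MEM.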

Bel-7402 [11] = assay: Antiproliferative activity against human Bel-7402 cells assessed as cell growth inhibition incubated for 48 hrs by MTT assay; type: functional, cell-based; conditions: Bel-7402, 48 h; procedure, shortened: as §1
HepG2 [12] = assay: Antiproliferative activity against human HepG2 cells assessed as cell growth inhibition incubated for 48 hrs by MTT assay; type: functional, cell-based; conditions: HepG2, 48 h; procedure, shortened: as §1
Caco-2 [13] = assay: Antiproliferative activity against human Caco-2 cells assessed as cell growth inhibition incubated for 48 hrs by MTT assay; type: functional, cell-based; conditions: Caco-2, 48 h; procedure, shortened: as §1
L02 = assay: Cytotoxicity against human HL7702 cells assessed as cell growth inhibition incubated for 48 hrs by MTT assay; type: cell-based; conditions: L02, 48 h; procedure, shortened: as §1

Row | inhibition [6] [%] | IC50 [7] [µM] | IC50 [8] [µM] | Ratio IC50 [9] | IC50 (SK-OV-3 [10]) [µM] | IC50 (Bel-7402 [11]) [µM] | IC50 (HepG2 [12]) [µM] | IC50 (Caco-2 [13]) [µM] | Structure (SMILES) | inhibition at 20 µM (SK-OV-3 [1]) [%] | inhibition at 20 µM (Bel-7402 [2]) [%] | inhibition at 20 µM (HepG2 [3]) [%] | inhibition at 20 µM (Caco-2 [4]) [%] | inhibition at 48 h, 20 µM [5] [%] | IC50 (L02) [µM]
1 | 44.1 |  |  |  |  |  |  |  | CNC(=S)N/N=C/c1cc(Br)c(OC)c(OC)c1 | 32.9 | 29.6 | 57.2 | 43.8 | 44.3 | 
2 | 61 | 0.254 | > 1 | > 3.94 |  |  |  |  | COc1cc(/C=N/NC(N)=S)c(Br)c(Br)c1O | 28 | 44.8 | 50.8 | 24.9 | < 0 | 
3 | 20.6 |  |  |  |  |  |  |  | COc1cc(/C=N/NC(=S)Nc2ccccc2)ccc1O | 45.3 | 41 | 58.4 | 75.1 | 9.28 | 
4 | 23.7 |  |  |  |  |  |  |  | COc1cc(/C=N/NC(=S)Nc2ccc(Oc3ccccc3)cc2)c(Br)c(Br)c1OC | 15 | < 0 | < 0 | < 0 | < 0 | 
5 | 23 |  |  |  |  |  |  |  | COc1cc(/C=N/NC(=S)Nc2cccc(C(F)(F)F)c2)c(Br)c(Br)c1OC | < 0 | 12.7 | 43.2 | 6.4 | 71.1 | 
6 | 43.8 |  |  |  | 9.25 | 30.2 | 25.7 | 9.97 | COc1cc(/C=N/NC(=S)Nc2ccccc2)c(Br)c(Br)c1OC | 90.4 | 50.3 | 54.6 | 14.2 | 86.4 | 22.6
7 | 37.1 |  |  |  | 19.2 | 19.6 | 16 | 16.4 | NC(=S)N/N=C/c1cc(O)c(O)c(Br)c1Br | 60.7 | 69.3 | 65.8 | 53.6 | 82.9 | 13.5
8 | 32.2 |  |  |  |  |  |  |  | COc1cc(/C=N/NC(=S)Nc2ccc(Cl)cc2)cc(Br)c1OC | 41.5 | 55.7 | 46.6 | 55.4 | 42.9 | 
9 | 37 |  |  |  |  |  |  |  | COc1cc(Br)c(/C=N/NC(=S)Nc2ccccc2)cc1OC | 41.3 | 19.3 | 67 | 25.7 | 78.7 | 
10 | 33 |  |  |  |  |  |  |  | COc1cc(/C=N/NC(=S)NCCCN2CCOCC2)cc(Br)c1OC | 37.7 | 39.4 | 35.2 | 36.9 | 24.7 | 
11 | 28.1 |  |  |  |  |  |  |  | COc1ccc(/C=N/NC(N)=S)cc1O |  |  |  |  |  | 
12 | 38.1 |  |  |  |  |  |  |  | COc1cc(/C=N/NC(=S)Nc2ccc(F)cc2)cc(Br)c1OC | 42.4 | 48.2 | 32.3 | 49.1 | 68.6 | 
13 | 18.2 |  |  |  |  |  |  |  | COc1cc(/C=N/NC(=S)Nc2ccccc2)cc(Br)c1OC | 55.5 | 75.2 | 40 | 67.1 | 72.1 | 
14 | 23.2 |  |  |  |  |  |  |  | COc1cc(/C=N/NC(N)=S)cc(Br)c1OC | < 0 | 17.6 | 61.1 | 18.9 | 2.11 | 
15 | 27.7 |  |  |  |  |  |  |  | COc1cc(/C=N/NC(=S)Nc2ccc(Oc3ccccc3)cc2)cc(Br)c1OC | 32.3 | 33.8 | < 0 | 76.3 | 75.9 | 
16 | 32.2 |  |  |  |  |  |  |  | CNC(=S)N/N=C/c1cc(OC)c(OC)c(Br)c1Br | 18.3 | 3.9 | 38.9 | < 0 | 63.4 | 

Row | inhibition [6] [%] | IC50 [7] [µM] | IC50 [8] [µM] | Ratio IC50 [9] | IC50 (SK-OV-3 [10]) [µM] | IC50 (Bel-7402 [11]) [µM] | IC50 (HepG2 [12]) [µM] | IC50 (Caco-2 [13]) [µM] | Structure (SMILES) | inhibition at 20 µM (SK-OV-3 [1]) [%] | inhibition at 20 µM (Bel-7402 [2]) [%] | inhibition at 20 µM (HepG2 [3]) [%] | inhibition at 20 µM (Caco-2 [4]) [%] | inhibition at 48 h, 20 µM [5] [%] | IC50 (L02) [µM]
17 | 46.6 |  |  |  |  |  |  |  | COc1cc(/C=N/NC(=S)Nc2ccc(F)cc2)c(Br)c(Br)c1OC | 66.3 | 54.6 | 60.5 | 24.5 | 85.1 | 
18 | 43.7 |  |  |  | 13.7 | 9.87 | 8.55 | 13.7 | CCOC(=O)c1ccc(NC(=S)N/N=C/c2cc(Br)c(OC)c(OC)c2)cc1 | 60.4 | 39.4 | 59.3 | 55.5 | 84 | 8.8
19 | 30.2 |  |  |  |  |  |  |  | NC(=S)N/N=C/c1cc(O)c(O)c(Br)c1 | < 0 | < 0 | < 0 | 47.9 | 54.8 | 
20 | 40.7 |  |  |  |  |  |  |  | Oc1ccc(/C=N/NC(=S)Nc2ccccc2)cc1O | < 0 | 38.8 | < 0 | 78.2 | 76.4 | 
21 | 38.2 |  |  |  | 15.3 | 13.9 | 13.4 | 10.1 | COc1cc(/C=N/NC(=S)Nc2ccc(Cl)cc2)c(Br)c(Br)c1OC | 81.2 | 51.5 | 62.7 | 44.8 | 85.5 | 3.5
22 | 35.5 |  |  |  |  |  |  |  | COc1cc(/C=N/NC(=S)Nc2ccccc2)cc(Br)c1O | 56 | 25.3 | 62 | 62.9 | 40.7 | 
23 | 34.8 |  |  |  |  |  |  |  | COc1ccc(/C=N/NC(N)=S)c(Br)c1O | 9.92 | 21.4 | 38.5 | 9.01 | 31.8 | 
24 | 12.5 |  |  |  |  |  |  |  | COc1cc(/C=N/NC(=S)Nc2ccccc2)c(Br)c(Br)c1O | 65.5 | 39.5 | 57.1 | 34.9 | 27.8 | 
25 | 42.9 |  |  |  |  |  |  |  | COc1cc(/C=N/NC(N)=S)cc(Br)c1O | 21.6 | 32.3 | 29.6 | 35.6 | < 0 | 
26 | 45.9 |  |  |  | 5.12 | 12.3 | 7.08 | 9.34 | Oc1cc(/C=N/NC(=S)Nc2ccccc2)c(Br)c(Br)c1O | 54.6 | 73.1 | 72.9 | 76.4 | 94.5 | 5.65
27 | 38.3 |  |  |  |  |  |  |  | COc1cc(/C=N/NC(=S)Nc2cccc(C(F)(F)F)c2)cc(Br)c1OC | 63.3 | 26 | 36.4 | 21 | 58.6 | 
28 | 42.6 |  |  |  |  |  |  |  | COc1cc(Br)c(/C=N/NC(N)=S)cc1OC | 20.8 | 18.3 | 37.6 | 8.65 | 42.5 | 
29 | 28 |  |  |  |  |  |  |  | COc1cc(/C=N/NC(N)=S)ccc1O |  |  |  |  |  | 
30 | 28 |  |  |  | 14 | 13.1 | 9.29 | 22.7 | Oc1cc(/C=N/NC(=S)Nc2ccccc2)cc(Br)c1O | 76.2 | 63.5 | 67.9 | 72 | 86.4 | 13.4
31 | 42.9 |  |  |  |  |  |  |  | COc1ccc(/C=N/NC(=S)Nc2ccccc2)c(Br)c1O | 62.1 | 36.4 | 65.6 | 82.4 | 46.9 | 
32 | 37.5 |  |  |  |  |  |  |  | COc1ccc(/C=N/NC(=S)Nc2ccccc2)cc1O | 41.4 | 32.2 | 38 | 71.4 | 41.4 | 

From ChEMBL document CHEMBL4765243, “Discovery of Novel Bromophenol-Thiosemicarbazone Hybrids as Potent Selective Inhibitors of Poly(ADP-ribose) Polymerase-1 (PARP-1) for Use in Cancer” (J Med Chem, 2019)
